# Source: PubChem BioAssay
# NOD2 RIPK2 PPI: inhibitors of human NOD2-RIPK2 interaction; inhibition, % at 4.98 µM; O43353; CHO BLA complementation NOD2-RIPK2, CCF4 ratio; 360,000 compounds, 0.38% hits; in the data active means inhibition above about 21%;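 further: 0% = vehicle only and 100% = reference blocker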
# Hep lipid drop: hepatic lipid droplet formation modulation. AML12 mouse hepatocytes, oleate lipid droplets, BODIPY imaging. inhibition, % at 6.5 µM. 240,000 compounds, 0.4% hits. AID 1656;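 active means lipid droplet intensity inhibited by at least 50%, with more than 500 cells counted; inconclusive means wells with under 300 cells, treated as cytotoxic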
#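 Material: mouse AML12 hepatocyte cell line, fixed after treatment; Timing: compound with oleate, overnight; Technique: high-content imaging of BODIPY-stained droplets and DAPI nuclei; Probe or stimulus: oleate, 100 µM final; Dosing: compound at 6.5 µM only.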
# TLR4-MyD88 BLA: blocks binding of human TLR4 to MyD88; O00206+Q99836; HeLa CL3-4 TLR4/MyD88 BLA complementation, FRET ratio; inhibition, % at 8.4 µM; 200,000 compounds, 0.18% hits; AID 861; in the data active means inhibition above about 25%;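 further: 0% = vehicle and 100% = reference inhibitor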
# TLR9-MyD88 block: inhibitors of human TLR9-MyD88 binding | Q9NR96+Q99836 | CHO BLA complementation TLR9-MyD88, CCF4 FRET ratio | inhibition, % at 4.98 µM | 340,000 compounds, 0.21% hits | AID 504734;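 active means inhibition above the mean over all tested compounds plus 3 SD, cut at about 21% in these data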;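 further: 0% = DMSO only wells and 100% = clavulanate BLA inhibitor control wells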
# SR-BI DiI inh: mouse SR-BI HDL lipid transfer inhibition; ldlA[mSR-BI] CHO cells, DiI-HDL uptake fluorescence, 3 h; inhibition, % at 12.5 µM; 320,000 compounds, 0.96% hits; AID 488896;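 active means mean replicate inhibition of at least 70% and a set share of replicates each scoring 70 or more; inconclusive means meets just one of the two criteria; inactive means fails both criteria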;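 further: 0% = median of neutral control wells and 100% = median of positive control wells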
# Target sequence (Q61009 whole entry, looked up): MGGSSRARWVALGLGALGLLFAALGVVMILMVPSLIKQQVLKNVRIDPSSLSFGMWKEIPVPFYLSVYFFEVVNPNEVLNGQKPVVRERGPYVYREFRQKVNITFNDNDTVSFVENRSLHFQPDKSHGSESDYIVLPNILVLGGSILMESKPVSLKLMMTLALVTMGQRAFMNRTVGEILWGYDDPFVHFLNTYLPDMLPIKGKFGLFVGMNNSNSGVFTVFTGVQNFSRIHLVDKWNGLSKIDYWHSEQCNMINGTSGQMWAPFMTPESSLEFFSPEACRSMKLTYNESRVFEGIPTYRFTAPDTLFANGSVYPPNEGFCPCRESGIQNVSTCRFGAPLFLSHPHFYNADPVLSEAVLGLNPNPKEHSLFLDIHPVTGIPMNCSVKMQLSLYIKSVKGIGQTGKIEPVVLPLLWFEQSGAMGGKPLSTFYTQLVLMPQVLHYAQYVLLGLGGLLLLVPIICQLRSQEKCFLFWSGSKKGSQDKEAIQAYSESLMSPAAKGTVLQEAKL
# SR-BI uptake up: enhances SR-BI lipid uptake from DiI-HDL | CHO ldlA[mSR-BI] cells, DiI-HDL uptake fluorescence, 3 h; 100 = double the neutral-control signal | activation, % at 12.5 µM | 320,000 compounds, 0.096% hits;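 active means mean replicate activation of at least 60% and every replicate at or above 60%; inconclusive means mean or all-replicate condition met, but not both; inactive means mean below 60% and not all replicates reaching 60%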;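 further: 0% = median plate neutral-control signal and 100% = twice that signal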
#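 Test system: SR-BI-overexpressing, LDLR-lacking CHO cells; Also added: labelled HDL, 10 µg/mL; Measured by: bottom-read cell fluorescence after medium removal, ex 550/em 595 nm; Timing: 3 h uptake period with compound, 37 °C; Buffer or medium: F12, 0.5% BSA, 25 mM HEPES; Doses: single compound concentration, delivered by pin transfer.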
# NOD2-RIPK2 conf: confirmation of human NOD2-RIPK2 interaction inhibitors; shares compounds with NOD2 RIPK2 PPI; CHO cells, NOD2-RIPK2 BLA complementation, CCF4 FRET; inhibition, % at 4.98 µM; 1,200 compounds, 70% hits; AID 624370;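 active means mean inhibition across replicates above a set limit taken from the earlier primary screen, cut at about 21% in these data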;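 further: 0% = DMSO-only wells and the high end = clavulanate BLA-blocked wells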
# NOD2 BLA counter: hits BLA reporter in NOD2-RIPK2 inhibitor counterscreen; 1,200 compounds, 57% hits; AID 624371; CHO BLA reporter, CCF4 FRET ratio; shares compounds with NOD2 RIPK2 PPI; inhibition, % at 4.98 µM;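 active means mean inhibition above the low-control mean inhibition plus three low-control SD, cut at about 11% in these data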;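 further: 0% = DMSO only wells and 100% = clavulanate high control wells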
# An asterisk follows results filed as active; ? = inconclusive; nt = no result given. Sampled rows, rich in hits. Any-hit rate of the full collection: about 1.6%.
SMILES,NOD2 RIPK2 PPI,Hep lipid drop,TLR4-MyD88 BLA,TLR9-MyD88 block,SR-BI DiI inh,SR-BI uptake up,NOD2-RIPK2 conf,NOD2 BLA counter
CCCc1nnc(NC(=O)c2nc(S(=O)(=O)Cc3ccc(C)cc3)ncc2Cl)s1,32*,-18,nt,10,-23,23,30*,18*
CCc1ccc2c(c1)C1(NN=C(c3ccc(C)cc3)S1)C(=O)N2 (stereo unspecified),25*,4,12,19,69,-69,5,7
Cc1cc(NC(=O)CSc2nnc(-c3ccccc3Cl)o2)no1,47*,6,nt,3,5,-5,-3,-1
CCOC(=O)/C=C/S(=O)(=O)c1ccc(NC(C)=O)cc1,22*,nt,11,23*,10,-10,54*,21*
Cc1ccc(-c2noc(N=O)c2NO)cc1,22*,-9,nt,nt,-3,3,24*,21*
O=C(NC1CCCCC1)C(c1ccccc1F)n1c(=O)c(-c2cc3ccccc3[nH]2)nc2ccccc21 (stereo unspecified),45*,nt,nt,nt,nt,nt,42*,66*
CC(C)(C)NC(=O)C(C1CC1)n1c(=O)c(-c2ccco2)nc2ccccc21 (stereo unspecified),-11,nt,nt,nt,nt,nt,nt,nt
COc1ccc(-n2sc3ccccc3c2=O)cc1,26*,nt,nt,0,nt,nt,44*,7
Cc1cc(C)cc(NC(=O)NC2CCN(CC(=O)Nc3c(C)cc(C)cc3C)CC2)c1,nt,nt,-2,nt,nt,nt,nt,nt
N#Cc1c(C(F)(F)F)cc(-c2ccco2)nc1SCc1ccncc1,29*,nt,13,18,35,-35,-3,-2
COc1ccc(/C=N/NC(=O)c2ccc(NC(C)=O)cc2)cc1COc1ccc(F)cc1F,25*,-13,nt,30*,3,-3,6,8
COc1nc(NC(=O)c2ccc(F)cc2)nc(OC)c1-c1ccccc1,-6,-3,nt,7,nt,nt,nt,nt
CC1(C)CC(=O)C(C(C2=C(O)CC(C)(C)CC2=O)c2cccc(O)c2)C(=O)C1 (stereo unspecified),4,nt,-3,0,11,-11,nt,nt
N#Cc1ccc(-c2ccc(OCC(O)CN3CCCCC3)cc2)cc1 (stereo unspecified),-4,nt,nt,2,8,-8,nt,nt
CCOc1ccc(S(=O)(=O)NCCC(=O)NCCc2ccc(OCC)c(OCC)c2)cc1,-1,nt,nt,7,44,-44,nt,nt
N#CC1=C(N)Oc2cc(O)c(Cl)cc2C1c1cccnc1 (stereo unspecified),31*,-1,nt,9,-22,23,-1,4
COc1cccc(C(CC(=O)Nc2cccc3ccccc23)NC(=O)c2ccccc2)c1 (stereo unspecified),6,nt,-9,2,63,-63,nt,nt
COc1ccccc1N1C(=O)CC(N2CCN(c3ccc([N+](=O)[O-])cc3)CC2)C1=O (stereo unspecified),22*,7,nt,-4,-9,9,1,-3
O=C(/C=C/c1c[nH]c2ccccc12)c1ccccc1,30*,9,22,12,2,-2,30*,35*
O=C1C(=NO)C(c2ccccc2)Oc2ccccc21 (stereo unspecified),28*,nt,nt,12,-5,5,20,27*
CC(C)c1ccc2c(c1)C1(NN=C(c3ccccc3)S1)C(=O)N2 (stereo unspecified),26*,-35,12,13,106*,-106,6,9
CN(C)S(=O)(=O)c1ccc(N2CCCC2)c(C(=O)Nc2nc3ccccc3s2)c1,-18,-1,1,3,-14,14,nt,nt
N#C/C(=C/c1ccc(-c2ccc(S(N)(=O)=O)cc2)o1)C(=O)Nc1ccccc1,17,-22,-3,14,53,-53,nt,nt
Cc1cc(C)nc(N/N=C/c2ccccc2OCc2ccc([N+](=O)[O-])cc2)n1,-16,-6,-6,-2,50,-50,nt,nt
N#Cc1c(NC(=S)NC(=O)c2ccccc2)sc2c1CCC2,-3,12,-12,0,nt,nt,nt,nt
SMILES,NOD2 RIPK2 PPI,Hep lipid drop,TLR4-MyD88 BLA,TLR9-MyD88 block,SR-BI DiI inh,SR-BI uptake up,NOD2-RIPK2 conf,NOD2 BLA counter
COc1cc(NC(=O)C2CCCC2)c(OC)cc1Cl,-14,nt,-21,-2,23,-23,nt,nt
O=C(NCCCN1C(=O)c2ccccc2C1=O)OCc1ccccc1,-1,nt,nt,-6,-5,5,nt,nt
CC(=O)Nc1cccc(NC=C(C#N)C#N)c1,-17,-3,-4,6,-12,12,nt,nt
CCc1ccc2c(c1)/C(=C/C(=O)c1cccs1)C(=O)N2,47*,nt,17,11,1,-1,42*,2
COc1ccc(-c2cc(C(=O)NC3CCCCC3)no2)cc1OC,58*,5,nt,-20,-17,17,6,2
Cc1cc(C)c2c(N)c(C(=O)Nc3cccc(C)c3C)sc2n1,0,nt,nt,-2,20,-20,nt,nt
Cc1cc(N2CCN(C)CC2)ccc1NC(=O)c1c2c(nc3ccccc13)CCN(Cc1ccccc1)C2,34*,-18,-16,-59,26,-26,47*,9
CN(C)c1ccc(C=Cc2ccnc3ccccc23)cc1N,33*,nt,nt,nt,nt,nt,32*,33*
O=C(c1ccccc1)c1cnc[nH]1,-12,5,nt,-3,nt,nt,nt,nt
CC(=O)Nc1ccc(NC(=O)c2ccc(NS(=O)(=O)c3cc(C(C)(C)C)ccc3C)cc2)cc1,39*,-26,10,5,4,-4,-34,-8
C=CS(=O)(=O)c1ccc(Oc2ccc(S(=O)(=O)C=C)cc2)cc1,36*,-16,23,15,4,-4,51*,17*
O=C1OCCN1C(=O)[C@H]1[C@H](c2ccccc2)C(c2cccc(Cl)c2)=NN1c1ccccc1,27*,nt,nt,-14,12,-12,14,38*
CCn1ccnc1CN(C)C(=O)C1CCC(=O)N(Cc2cccc(C(F)(F)F)c2)C1 (stereo unspecified),-3,-19,nt,13,-9,9,nt,nt
N#Cc1ccccc1Cn1cc(/C=C/[N+](=O)[O-])c2ccccc21,42*,-44,-5,7,1,-1,70*,9
CCOC(=O)N1CCN(S(=O)(=O)N2CCCC(C(=O)NCCCN3CCCCC3)C2)CC1 (stereo unspecified),10,-1,nt,-3,-12,12,nt,nt
